Experiments:
[1] = substrate: CCOC(=O)C(=O)Nc1c(Cl)[nH]c(=O)[nH]c1=O; experiment: (§1) Activity at Mycobacterium tuberculosis recombinant lumazine synthase after 30 mins by fluorescence assay
Outline: (§2)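 Recombinant M. tuberculosis lumazine synthase (2 μM) in 100 mM Tris-HCl pH 7.0, 100 mM NaCl, 5 mM DTT, 2% DMSO. Dihydroxybutanone phosphate was fixed at 100 μM, pyrimidinedione substrate varied 3–100 μM, and inhibitor 0–200 μM. Reactions were started with the pyrimidinedione substrate. Lumazine formation was read at 408 nm for 30 min at 27 °C. Velocity–substrate data were fitted by nonlinear regression to alternative inhibition models.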

[2] = substrate: O=C1Nc2ccc(S(=O)(=O)NCCCCCCOP(=O)(O)O)c3cccc1c23; experiment: as §1; outline: as §2
[3] = substrate: O=C1Nc2ccc(S(=O)(=O)NCCCCCOP(=O)(O)O)c3cccc1c23; experiment: as §1; outline: as §2
[4] = substrate: O=C1Nc2ccc(S(=O)(=O)NCCCCOP(=O)(O)O)c3cccc1c23; experiment: as §1; outline: as §2
[5] = substrate: O=C1Nc2ccc(S(=O)(=O)NCCCOP(=O)(O)O)c3cccc1c23; experiment: as §1; outline: as §2
[6] = substrate: O=C1Nc2ccc(S(=O)(=O)NCCOP(=O)(O)O)c3cccc1c23; experiment: as §1; outline: as §2

B1: 6,7-dimethyl-8-ribityllumazine synthase (Mycobacterium tuberculosis), P9WHE9 (protein)
chain: MKGGAGVPDLPSLDASGVRLAIVASSWHGKICDALLDGARKVAAGCGLDDPTVVRVLGAIEIPVVAQELARNHDAVVALGVVIRGQTPHFDYVCDAVTQGLTRVSLDSSTPIANGVLTTNTEEQALDRAGLPTSAEDKGAQATVAALATALTLRELRAHS
kcat [1]: 0.0102 s⁻¹
kcat [2]: 0.0075 s⁻¹
kcat [3]: 0.0075 s⁻¹
kcat [4]: 0.00733 s⁻¹
kcat [5]: 0.0075 s⁻¹
kcat [6]: 0.00683 s⁻¹
